Experimental findings from ChEMBL document CHEMBL1275546, “Use of gyrase resistance mutants to guide selection of 8-methoxy-quinazoline-2,4-diones” (2008) are described below.

SMILES strings stand for the structures. ≈ marks a conversion by molar mass, not a printed value. Calls of active or inactive are those of the source. The rule behind the calls is not given here. Bounds are passed on as bounds.

The subject of assay [1] is Escherichia coli. In words: Ratio of MIC for Escherichia coli K-12 KD2934 harboring gyrB K447E mutant gene to MIC for Escherichia coli K-12 KD1397 harboring wild type gyrB gene. It is filed as functional. The procedure, abridged: (§1)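 Isogenic E. coli K-12 tolC::Tn10 strains made by P1 transduction. Each grown in LB to mid-exponential phase, diluted to 10^{4-5} CFU/ml in LB tubes with drug, incubated overnight at 37°C. MIC = lowest concentration blocking visible growth. Ratio = mutant MIC divided by KD1397 (gyr+) MIC.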

Assay [2] has as its system Escherichia coli. Briefly: Ratio of MIC for Escherichia coli K-12 KD2932 harboring gyrB D426N mutant gene to MIC for Escherichia coli K-12 KD1397 harboring wild type gyrB gene. It is filed as functional. The procedure, abridged: as §1
The subject of assay [3] is Escherichia coli. Briefly: Antibacterial activity against wild type Escherichia coli K-12 KD1397 harboring gyr gene. It is filed as functional. The procedure, abridged: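 Broth MIC: E. coli K-12 tolC::Tn10 strain grown in LB to mid-exponential phase, diluted to 10^4-5 CFU/ml in tubes of LB containing drug, incubated overnight at 37°C; MIC = lowest concentration blocking visible growth.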

In assay [4] the test system is Escherichia coli. Briefly: Ratio of MIC for Escherichia coli K-12 KD2880 harboring gyrA D87Y mutant gene to MIC for Escherichia coli K-12 KD1397 harboring wild type gyrA gene. It is filed as functional. The procedure, abridged: as §1
The subject of assay [5] is Escherichia coli. In words: Ratio of MIC for Escherichia coli K-12 KD2884 harboring gyrA A106H mutant gene to MIC for Escherichia coli K-12 KD1397 harboring wild type gyrA gene. It counts as functional. The procedure, abridged:
as §1

Assay [6] deals with Escherichia coli. Briefly: Ratio of MIC for Escherichia coli K-12 KD2955 harboring gyrA D82A mutant gene to MIC for Escherichia coli K-12 KD1397 harboring wild type gyrA gene. It counts as functional. The procedure, abridged:
as §1

Assay [7] has as its system Escherichia coli. Briefly: Ratio of MIC for Escherichia coli K-12 KD2864 harboring gyrA A84P mutant gene to MIC for Escherichia coli K-12 KD1397 harboring wild type gyrA gene. It is filed as functional. The procedure, abridged:
as §1

The test system of assay [8] is Escherichia coli. Briefly: Ratio of MIC for Escherichia coli K-12 KD2886 harboring gyrA A51V mutant gene to MIC for Escherichia coli K-12 KD1397 harboring wild type gyrA gene. It counts as functional. The procedure, abridged: as §1
Assay [9] relates to Escherichia coli. Briefly: Ratio of MIC for Escherichia coli K-12 KD2866 harboring gyrA D87Y mutant gene to MIC for Escherichia coli K-12 KD1397 harboring wild type gyrA gene.
The test system of assay [10] is Escherichia coli. Briefly: Ratio of MIC for Escherichia coli K-12 KD2876 harboring gyrA S83W mutant gene to MIC for Escherichia coli K-12 KD1397 harboring wild type gyrA gene. It counts as functional. The procedure, abridged: as §1
Assay [11] concerns Escherichia coli. Briefly: Ratio of MIC for Escherichia coli K-12 KD2882 harboring gyrA G81C mutant gene to MIC for Escherichia coli K-12 KD1397 harboring wild type gyrA gene. It is filed as functional. The procedure, abridged:
as §1

The subject of assay [12] is Escherichia coli. Briefly: Ratio of MIC for Escherichia coli K-12 KD2862 harboring gyrA S83L mutant gene to MIC for Escherichia coli K-12 KD1397 harboring wild type gyrA gene. It counts as functional. The procedure, abridged: as §1
In assay [13] the test system is Escherichia coli. Briefly: Ratio of MIC for Escherichia coli K-12 KD2878 harboring gyrA A67S mutant gene to MIC for Escherichia coli K-12 KD1397 harboring wild type gyrA gene. It counts as functional. The procedure, abridged:
as §1

Assay [14] relates to Escherichia coli. Briefly: Bactericidal activity against wild type Escherichia coli K-12 KD1397 at 10 times MIC. It is filed as functional. The procedure, abridged:
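Exponentially growing E. coli K-12 (tolC-deficient via Tn10, gyr+) in LB at 37°C was exposed to drug at 10× the MIC for the indicated times. Aliquots were diluted and plated on drug-free agar to count CFU. Survival is expressed as the fraction of CFU present when drug was added. MIC came from overnight broth tubes inoculated at 10^4-5 CFU/ml and read by eye.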

The test system of assay [15] is Escherichia coli. In words: Bactericidal activity against wild type Escherichia coli K-12 KD1397 at 10 times MIC after 2 hrs. It counts as functional, organism-based. The procedure, abridged: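 Wild-type KD1397 (tolC-deficient), exponential-phase LB culture, exposed to drug at 10× MIC for timed intervals or for 2 h. Samples diluted and plated on drug-free agar for CFU counts. Survival given as fraction of CFU at drug addition.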

Assay [16] has as its system Escherichia coli. Briefly: Bactericidal activity against Escherichia coli K-12 KD2866 harboring gyrA D87Y mutant gene assessed as bacterial count at 10 times MIC. It counts as functional, organism-based.
Assay [17] concerns Escherichia coli. Briefly: Bactericidal activity against Escherichia coli K-12 […] harboring gyrA D87Y mutant gene assessed as bacterial count at 10 times MIC after 2 hrs. It is filed as functional, organism-based.

By MIC is commonly meant the lowest concentration found to suppress growth. High values mean weaker potency, low ones greater potency. On to `COc1c(N2CC[C@H](N)C2)c(F)cc2c(=O)c(C(=O)O)cn(C3CC3)c12`, for which the Ratio is over 1 with Escherichia coli [1] and 2 in the assay on Escherichia coli [2]. It took 0.016 µg/mL (≈ 0.0443 µM) to inhibit growth in the assay on Escherichia coli [3] (MIC).

On to `COc1c(N2CC[C@H](N)C2)c(F)cc2c(=O)n(N)c(=O)n(C3CC3)c12`, for which the Ratio with Escherichia coli [4] is recorded as 1; in the assay on Escherichia coli [5] it was 1; in the assay on Escherichia coli [1] it was under 1; with Escherichia coli [6] it was 1; in the assay with Escherichia coli [2], 1; in the assay with Escherichia coli [7] it was 1. Moreover, the Ratio with Escherichia coli [8], in the assay with Escherichia coli [9], in the assay on Escherichia coli [10], in the assay with Escherichia coli [11], with Escherichia coli [12] and with Escherichia coli [13] was 1 each time.

Regarding `COc1c(N2CC[C@H](N)C2)c(F)cc2c(=O)[nH]c(=O)n(C3CC3)c12`, the Ratio in the assay with Escherichia coli [1] was under 1; in the assay with Escherichia coli [2], 1.

For `COc1c(N2CC[C@@H](CN)C2)c(F)cc2c(=O)c(C(=O)O)cn(C3CC3)c12`, the Ratio is given as over 1 in the assay on Escherichia coli [1] and 2 in the assay on Escherichia coli [2]. In the assay with Escherichia coli [3], this compound displayed an MIC of 0.004 µg/mL (≈ 0.0107 µM).

Regarding `CCC1CN(c2c(F)cc3c(=O)c(C(=O)O)cn(C4CC4)c3c2OC)CCN1` (stereo not drawn), the Ratio in the assay on Escherichia coli [1] is reported as under 1. The Ratio in the assay on Escherichia coli [2] stood at 2. In the assay with Escherichia coli [14], the result was Active and the “fold change (FC)” value is reported as 2.

`COc1c(N2CC[C@@H](CN)C2)c(F)cc2c(=O)[nH]c(=O)n(C3CC3)c12`: the Ratio with Escherichia coli [1] and with Escherichia coli [2] was under 1 each time.

As to `CCC1CN(c2c(F)cc3c(=O)[nH]c(=O)n(C4CC4)c3c2OC)CCN1` (stereo not drawn), the Ratio in the assay with Escherichia coli [1] is listed as under 1; in the assay with Escherichia coli [2] it was 1.

As to `COc1c(N2C[C@@H]3CCCN[C@@H]3C2)c(F)cc2c(=O)n(N)c(=O)n(C3CC3)c12`, the Ratio is recorded as 1 with Escherichia coli [4]; 1 with Escherichia coli [5]; under 1 with Escherichia coli [1]; 1 in the assay with Escherichia coli [6]; 1 with Escherichia coli [2]; 1 in the assay on Escherichia coli [7]. Also, the Ratio with Escherichia coli [8], with Escherichia coli [9], with Escherichia coli [10], in the assay on Escherichia coli [11], in the assay on Escherichia coli [12] and in the assay with Escherichia coli [13] was 1 each time. Moreover, the outcome with Escherichia coli [15] was inactive.

For `COc1c(N2C[C@@H]3CCCN[C@@H]3C2)c(F)cc2c(=O)c(C(=O)O)cn(C3CC3)c12` [MOXIFLOXACIN], the Ratio with Escherichia coli [1] is listed as under 1; in the assay on Escherichia coli [2], 2.

As for `COc1c(N2CC[C@@H](CN)C2)c(F)cc2c(=O)n(N)c(=O)n(C3CC3)c12`, the result with Escherichia coli [16], in the assay with Escherichia coli [17] and in the assay on Escherichia coli [14] was Active. Moreover, the Ratio is recorded as 1 in the assay with Escherichia coli [4]; 1 in the assay with Escherichia coli [5]; under 1 in the assay on Escherichia coli [1]; 1 in the assay on Escherichia coli [6]; under 1 with Escherichia coli [2]; 1 in the assay with Escherichia coli [7]. Further, the Ratio in the assay with Escherichia coli [8], with Escherichia coli [9], in the assay with Escherichia coli [10], in the assay with Escherichia coli [11], in the assay on Escherichia coli [12] and with Escherichia coli [13] was 1 throughout. This compound had an MIC against Escherichia coli [3] of 0.7 µg/mL (≈ 1.93 µM).

For the compound `COc1c(N2C[C@@H]3CCCN[C@@H]3C2)c(F)cc2c(=O)[nH]c(=O)n(C3CC3)c12`, the figures for the Ratio with Escherichia coli [1] and with Escherichia coli [2] were under 1 and 1, respectively.

Regarding `CCC1CN(c2c(F)cc3c(=O)n(N)c(=O)n(C4CC4)c3c2OC)CCN1` (stereo not drawn), the Ratio in the assay on Escherichia coli [1] was under 1; with Escherichia coli [2] it was 1.
